For assay [1], the target named is T1, Monoacylglycerol lipase ABHD6 (Mus musculus) (UniProt Q8R2Y0).
T1 sequence (whole entry): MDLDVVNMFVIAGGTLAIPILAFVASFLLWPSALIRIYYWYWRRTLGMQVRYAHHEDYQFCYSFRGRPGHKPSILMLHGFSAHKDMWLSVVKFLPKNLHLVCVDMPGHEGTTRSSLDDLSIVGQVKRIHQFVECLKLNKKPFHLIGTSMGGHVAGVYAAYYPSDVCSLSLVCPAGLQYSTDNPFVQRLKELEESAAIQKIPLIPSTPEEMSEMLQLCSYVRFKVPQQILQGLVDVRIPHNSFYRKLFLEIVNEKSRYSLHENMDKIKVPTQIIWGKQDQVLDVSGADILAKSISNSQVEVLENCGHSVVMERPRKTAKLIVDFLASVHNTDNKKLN
Briefly: Inhibition of mouse brain ABHD6 at 10 uM incubated with compound for 25 mins by TAMRA-FP probe based SDS-PAGE analysis. The assay is classed as tissue-based. The gist of the method: (§1)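 Mouse brain membranes (2 mg/mL final, in PBS) preincubated 25 min at 25 °C with test compound (10 μM final) or DMSO vehicle. Controls: JZL-184, URB597 4 μM, WWL70 10 μM, THL, MAFP 5 μM. TAMRA-FP 125 nM final added for 5 min at 25 °C. Reaction stopped with Laemmli buffer, 3 min at 25 °C then 10 min at 90 °C. Separation by 10% SDS-PAGE, fluorescence scanning, three independent experiments.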

Another assay has as its target T2, Monoglyceride lipase (Homo sapiens, UniProt Q99685).
T2 sequence (Q99685 whole entry): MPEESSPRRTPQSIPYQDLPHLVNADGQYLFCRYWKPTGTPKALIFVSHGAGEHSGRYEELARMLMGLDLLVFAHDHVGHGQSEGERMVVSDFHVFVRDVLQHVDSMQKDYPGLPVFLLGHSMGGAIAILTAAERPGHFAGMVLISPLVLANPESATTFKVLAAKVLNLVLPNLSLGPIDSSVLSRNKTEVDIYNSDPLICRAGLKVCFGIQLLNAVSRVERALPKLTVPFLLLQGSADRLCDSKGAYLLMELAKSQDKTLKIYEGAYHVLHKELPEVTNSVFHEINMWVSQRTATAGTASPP
The assay can be described thus: Inhibition of human recombinant MAGL using 4-nitrophenylacetate as substrate incubated for 30 mins by microplate reader analysis.

Assay [2] deals with Cannabinoid receptor 1 (Homo sapiens) (UniProt P21554). The assay can be described thus: Displacement of [3H]CP55940 from human CB1 receptor at 10 uM incubated for 90 mins. The method, boiled down:
(§2)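 Membranes expressing hCB1 or hCB2 in 50 mM Tris-HCl buffer, pH 7.4, with 2.5 mM EDTA, 5 mM MgCl2 and 0.5% fatty acid-free BSA. Incubated with compound (10 μM screening) or vehicle plus 0.5 nM [3H]CP55,940 for 90 min at 30 °C. Non-specific binding defined with 10 μM […]. GF/B filtration, ice-cold buffer washes, radioactivity counted. Two independent experiments in triplicate.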
On the technique in general: Loss of bound radioactivity is the signal in a displacement assay; it reports binding, not function.

The target in assay [3] is T3, Fatty-acid amide hydrolase 1 (Mus musculus) (UniProt O08914).
T3 sequence (whole entry): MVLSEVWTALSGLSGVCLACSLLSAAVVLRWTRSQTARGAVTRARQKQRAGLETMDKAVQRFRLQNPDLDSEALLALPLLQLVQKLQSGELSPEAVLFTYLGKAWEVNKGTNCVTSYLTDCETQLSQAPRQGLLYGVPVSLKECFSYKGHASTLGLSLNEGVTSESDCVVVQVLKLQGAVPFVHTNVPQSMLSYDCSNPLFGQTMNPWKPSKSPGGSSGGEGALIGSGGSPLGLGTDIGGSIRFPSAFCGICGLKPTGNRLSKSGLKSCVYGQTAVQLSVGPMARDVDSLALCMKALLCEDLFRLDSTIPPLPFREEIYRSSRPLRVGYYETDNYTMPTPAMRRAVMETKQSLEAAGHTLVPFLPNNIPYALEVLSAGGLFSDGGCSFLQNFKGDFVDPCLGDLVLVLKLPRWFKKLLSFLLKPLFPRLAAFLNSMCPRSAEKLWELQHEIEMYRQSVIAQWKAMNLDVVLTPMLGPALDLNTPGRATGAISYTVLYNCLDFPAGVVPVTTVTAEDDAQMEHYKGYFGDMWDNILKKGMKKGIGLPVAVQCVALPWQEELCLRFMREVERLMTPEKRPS
The assay can be described thus: Inhibition of mouse brain FAAH at 10 uM incubated with compound for 25 mins by TAMRA-FP probe based SDS-PAGE analysis. The assay is classed as tissue-based. The method, boiled down:
as §1

In assay [4] the target is T4, Monoglyceride lipase (Homo sapiens) (UniProt Q99685).
T4 sequence (whole entry): T2 sequence (Q99685 whole entry)
The assay can be described thus: Reversible inhibition of human recombinant MAGL using 4-nitrophenylacetate as substrate preincubated with compound for 60 mins followed by substrate addition and measured after 30 mins by microplate reader analysis. The settings on record: time 90.0 min. The gist of the method:
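Human recombinant MAGL (11 ng/well) in Tris pH 7.2 buffer with EDTA and BSA, preincubated with compound for 0, 30 or 60 min at room temperature. Reaction then started with 4-NPA 500 μM (solution added). Absorbance at 405 nm after 30 min. IC50 from triplicates of two independent experiments.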

Assay [5] addresses Cannabinoid receptor 2 (Homo sapiens) (UniProt P34972). Briefly: Displacement of [3H]CP55940 from human CB2 receptor at 10 uM incubated for 90 mins. The method, boiled down:
as §2

Assay [6] has as its target T4, Monoglyceride lipase (Homo sapiens). Briefly: Reversible inhibition of human recombinant MAGL using 4-nitrophenylacetate as substrate at 320 nM incubated for 15 mins by microplate reader analysis. The gist of the method: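 Human recombinant MAGL (880 ng in Tris buffer, pH 7.2) incubated 60 min at room temperature with compound at 320 nM in the mixture, then diluted 40-fold in buffer. After 15 min, reaction started with 4-NPA 500 μM (stock added). Activity read at 405 nm after 30 min. Undiluted comparison run at 320 nM and 8 nM.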

For assay [7], the target named is T5, Lysophosphatidylserine lipase ABHD12 (Mus musculus) (UniProt Q99LR1).
T5 sequence (whole entry): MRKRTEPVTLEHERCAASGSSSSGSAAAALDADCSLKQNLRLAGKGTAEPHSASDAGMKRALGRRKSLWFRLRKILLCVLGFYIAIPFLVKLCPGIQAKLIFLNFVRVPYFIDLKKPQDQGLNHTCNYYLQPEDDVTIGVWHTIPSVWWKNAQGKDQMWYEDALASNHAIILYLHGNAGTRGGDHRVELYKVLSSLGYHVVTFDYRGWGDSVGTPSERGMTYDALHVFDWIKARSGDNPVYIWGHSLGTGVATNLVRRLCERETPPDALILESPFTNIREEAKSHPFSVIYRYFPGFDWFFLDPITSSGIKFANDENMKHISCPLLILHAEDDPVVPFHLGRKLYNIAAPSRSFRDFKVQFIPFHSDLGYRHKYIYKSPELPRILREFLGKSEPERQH
Briefly: Inhibition of mouse brain ABHD12 at 10 uM incubated with compound for 25 mins by TAMRA-FP probe based SDS-PAGE analysis. The assay is classed as tissue-based. The method, boiled down: as §1

Calls of active or inactive are those of the source. The rule behind the calls is not given here.

Sequence of Cannabinoid receptor 2 (Homo sapiens) (P34972 whole entry): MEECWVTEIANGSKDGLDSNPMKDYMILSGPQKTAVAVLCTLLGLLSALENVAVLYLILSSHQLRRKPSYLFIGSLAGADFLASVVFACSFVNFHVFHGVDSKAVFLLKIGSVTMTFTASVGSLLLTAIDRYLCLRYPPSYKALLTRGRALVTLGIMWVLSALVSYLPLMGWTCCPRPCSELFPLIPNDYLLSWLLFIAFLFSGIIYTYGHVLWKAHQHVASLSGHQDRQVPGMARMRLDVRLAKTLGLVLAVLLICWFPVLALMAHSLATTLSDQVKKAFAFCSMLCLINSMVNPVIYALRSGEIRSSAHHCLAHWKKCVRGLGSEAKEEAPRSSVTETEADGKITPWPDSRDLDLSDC
Sequence of Cannabinoid receptor 1 (Homo sapiens) (P21554 whole entry): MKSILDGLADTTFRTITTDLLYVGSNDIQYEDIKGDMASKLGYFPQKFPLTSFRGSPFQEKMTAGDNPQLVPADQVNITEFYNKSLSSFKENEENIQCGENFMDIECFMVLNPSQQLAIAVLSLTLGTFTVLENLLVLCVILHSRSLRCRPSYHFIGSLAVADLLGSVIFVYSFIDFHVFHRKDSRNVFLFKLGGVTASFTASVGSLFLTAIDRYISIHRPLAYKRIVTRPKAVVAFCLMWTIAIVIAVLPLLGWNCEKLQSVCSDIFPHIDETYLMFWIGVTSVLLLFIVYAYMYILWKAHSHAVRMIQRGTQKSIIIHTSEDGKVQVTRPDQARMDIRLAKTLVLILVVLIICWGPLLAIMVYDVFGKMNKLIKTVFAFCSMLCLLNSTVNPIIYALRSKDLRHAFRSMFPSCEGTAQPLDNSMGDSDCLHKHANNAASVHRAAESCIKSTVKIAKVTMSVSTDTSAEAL

By IC50 is commonly meant the concentration needed to halve the response being measured. Turning to `O=C(c1cc(O)ccc1F)N1CCN(Cc2cccc(Sc3cc(C(F)(F)F)ccn3)c2)CC1`, the inhibition entry in assay [1], in assay [3] and in assay [7] was “inactive” each time. Besides, the IC50 on Monoglyceride lipase was found to be 5.2 nM. Also, the result in assay [2] and in assay [5] was inactive. For the same compound, the inhibition entry in assay [4] and in assay [6] was “Active” each time.
On to `O=C(c1cccc(O)c1)N1CCC(Cc2cccc(Sc3cc(C(F)(F)F)ccn3)c2)CC1`, for which the inhibition entry in assay [1], in assay [3] and in assay [7] was “inactive” in each case. Besides, the IC50 at Monoglyceride lipase was found to be 2.5 nM. The outcome in assay [2] and in assay [5] was inactive. For the same compound, the inhibition entry in assay [4] and in assay [6] was “Active” throughout.
In the case of `O=C(c1cc(O)ccc1F)N1CCC(Cc2cccc(Sc3cc(C(F)(F)F)ccn3)c2)CC1`, the inhibition result in assay [1], in assay [3] and in assay [7] was “inactive” throughout. Besides, the 50% inhibitory concentration (IC50) at Monoglyceride lipase amounted to 1.3 nM. The result in assay [2] and in assay [5] was inactive. Also, the inhibition result in assay [4] and in assay [6] was “Active” each time.
Regarding `O=C(c1cccc(O)c1)N1CCC(Cc2ccc(F)c(Sc3cc(C(F)(F)F)ccn3)c2)CC1`, the inhibition entry in assay [1], in assay [3] and in assay [7] was “inactive” throughout. For the same compound, the concentration for half-maximal inhibition (IC50) on Monoglyceride lipase is 2.7 nM. Moreover, the result in assay [2] and in assay [5] was inactive. For the same compound, the inhibition result in assay [4] and in assay [6] was “Active” each time.

Values taken from ChEMBL document CHEMBL5532647, “Design, synthesis, ADME and biological evaluation of benzylpiperidine and benzylpiperazine derivatives as novel reversible monoacylglycerol lipase (MAGL) inhibitors” (Eur J Med Chem, 2024).
